The values below come from the array DNA melting data of Ke et al. (doi:10.1101/2024.01.08.574731).

Data set [1] can be described thus: folding enthalpy; higher = less favourable; fluorescence melt of hairpins on a sequencing array, two-state fit. The note with it: sodium 0.088 M. The method, boiled down:
(§1)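 Cy3 fluorescence of library hairpins on a sequenced MiSeq flow cell, with annealed Cy3 and quencher oligos, was imaged in 50 mM Na-HEPES pH 8.0, 25 mM NaCl in 2.5 °C steps up to 60 °C. Signals were normalised to pre-quench Cy3 and to control variants. Melting temperature and folding enthalpy came from bootstrapped two-state fits, inverse-variance combined over four replicates. Fitted temperatures were raised by 9.35 °C to match UV melts.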

Data set [2] can be described thus: melting temperature; fluorescence melt of hairpins on a sequencing array, two-state fit, raised by 9.35 °C to match UV melts. The note with it: sodium 0.088 M. Summed up: as §1

For GATCCGTGACCGGATC ((((((....)))))), the folding enthalpy in data set [1] is -44.1 kcal/mol. Moreover, in data set [2], the Tm came to 56 °C.
The corresponding values for GTATCACCGAAAGGTTAC (((..(((....)))))) are -8.26 kcal/mol and 25.8 °C.
The corresponding values for GGGGGCGAAAGCCCTCCC ((((((....)))..))) are -9.75 kcal/mol and 51.9 °C.
As for GCGTTGGGAAACTGACGC ((((..(....)..)))), the folding enthalpy in data set [1] is -35.3 kcal/mol. Also, the Tm in data set [2] stood at 49.7 °C.
On to GATGTTGGAAACAGCATC ((((.((....)).)))), for which the folding enthalpy in data set [1] was -25 kcal/mol. For the same sequence, in data set [2], the Tm stood at 45.5 °C.
For GATCTCGCTCGAGATC ((((((....)))))), in that order: -44.8 kcal/mol and 57.5 °C.
The corresponding values for GGATCCGAAAGGACTCC ((((((....))).))) are -23.9 kcal/mol and 47.4 °C.
GATCAAAAAGTTGATC ((((((....)))))): the folding enthalpy in data set [1] was -14.1 kcal/mol. In addition, the Tm in data set [2] amounted to 33 °C.
The corresponding values for GCAACGCGAAAGCATCGC ((.(.((....)).).)) are -13.5 kcal/mol and 39.2 °C.
Turning to GATCTTTGGGAAGATC ((((((....)))))), in data set [1], the folding enthalpy was -34.1 kcal/mol. The Tm in data set [2] was 45.6 °C.
Regarding GCATGCGAAAGCAGGTGC ((((((....)))..))), the folding enthalpy in data set [1] is -23.2 kcal/mol. Besides, the Tm in data set [2] was 51.1 °C.
Take GATCTATACTTAGATC ((((((....)))))): the folding enthalpy in data set [1] is -46.9 kcal/mol. In data set [2], the Tm turned out to be 45.6 °C.
On to GCATAGGGAAACCTGTGC (((.(((....))).))), for which, in data set [1], the folding enthalpy is -33.6 kcal/mol. In addition, the Tm in data set [2] is 50.3 °C.
The corresponding values for GTGCACTCGAAAGAGCAC (((..(((....)))))) are -27.8 kcal/mol and 45.2 °C.
For GATCACGGAAACGTGATC (((((((....))))))), the folding enthalpy in data set [1] is -34.2 kcal/mol. Also, the Tm in data set [2] came to 66.2 °C.
For GATCTGTAAGCAGATC ((((((....)))))), in that order: -49.9 kcal/mol and 51.4 °C.
The corresponding values for GCGACCGCGAAAGCGCGC (((..(((....)))))) are -15.4 kcal/mol and 56.1 °C.
For GCTCAGGGAAACCCAAGC (((..((....))..))), in that order: -12.9 kcal/mol and 33.3 °C.
As to GATCGACGGTCGATC ((((((...)))))), in data set [1], the folding enthalpy is -43.7 kcal/mol. For the same sequence, the Tm in data set [2] amounted to 51.2 °C.
The corresponding values for GTGACCGAAAGGTCGCAC ((((((....)))..))) are -11.1 kcal/mol and 58.6 °C.
For the sequence GAGCGCGCGAAAGCGCTC (((..(((....)))))), the folding enthalpy in data set [1] was -12.4 kcal/mol. The Tm in data set [2] is 64.6 °C.
For GTGCGCCCGAAAGGGCAC (((..(((....)))))), in that order: -10.4 kcal/mol and 64.3 °C.
On to GATCGATATGTCGATC ((((((....)))))), for which, in data set [1], the folding enthalpy was -41.9 kcal/mol. In addition, the Tm in data set [2] worked out at 55 °C.
For GGCTGCGGAAACGCGGTC (.(.(((....))).).), in that order: -28.7 kcal/mol and 53.1 °C.
With GGAAGCGAAAGCTGTTCC ((((((....)))..))), in data set [1], the folding enthalpy is -12.1 kcal/mol. Moreover, the Tm in data set [2] came to 36.5 °C.
Consider GATCTTCCGAAAGATC ((((((....)))))), for which the folding enthalpy in data set [1] is -29.7 kcal/mol. Besides, the Tm in data set [2] amounted to 43.2 °C.
In the case of GATCCGGTCTCGGATC ((((((....)))))), in data set [1], the folding enthalpy is -26.6 kcal/mol. In addition, the Tm in data set [2] is 58.6 °C.
For GATCCAGGCTGGATC ((((((...)))))), in that order: -46.7 kcal/mol and 53 °C.
For GATCGACGCTTCGATC ((((((....)))))), the folding enthalpy in data set [1] is -40.6 kcal/mol. In data set [2], the Tm is 53.3 °C.
Take GCAACGGGAAACCGCTGC (((.(((....))).))): the folding enthalpy in data set [1] was -44 kcal/mol. Also, the Tm in data set [2] was found to be 51.5 °C.
For the sequence GAGAAGACGAAAGTCCTC (((..(((....)))))), the folding enthalpy in data set [1] was -13.2 kcal/mol. Further, in data set [2], the Tm was 31.4 °C.
The corresponding values for GATCGAGACATCGATC ((((((....)))))) are -38.9 kcal/mol and 58.8 °C.
For the sequence GAAACCCCGAAAGGGTTC (((..(((....)))))), the folding enthalpy in data set [1] was -14 kcal/mol. Moreover, in data set [2], the Tm was determined as 35.7 °C.
In the case of GTTGCAGGAAACTGTAGC (.(.(((....))).).), in data set [1], the folding enthalpy was -19.9 kcal/mol. Moreover, the Tm in data set [2] is 32.6 °C.
The corresponding values for GATCTATCTCTAGATC ((((((....)))))) are -28.3 kcal/mol and 39.6 °C.
For GCCGCCGAAAGGCCGGGC ((((((....)))..))), in that order: -16.9 kcal/mol and 60.4 °C.
With GTTAGTGGAAACACCAAC (((.(((....))).))), the folding enthalpy in data set [1] is -13.3 kcal/mol. Further, the Tm in data set [2] was 29.3 °C.
